Measured values published in ChEMBL document CHEMBL2177098, “Synthesis and evaluation of novel ¹⁸F labeled 2-pyridinylbenzoxazole and 2-pyridinylbenzothiazole derivatives as ligands for positron emission tomography (PET) imaging of β-amyloid plaques” (J Med Chem, 2012).
One block for each compound: values may come before it.

Experiments:
[1] = Displacement of [125I]-IMPY from amyloid beta (1 to 42) fibrils after 2 hrs by gamma-counting analysis
Outline: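 Competition binding with aggregated Aβ1-42 fibrils and [125I]IMPY (60000−100000 cpm/100 μL) in 0.05% BSA (1 mL total); inhibitors 10⁻⁴−10^−8.5 M in ethanol. Incubated 37 °C for 2 h, then GF/B vacuum filtration with PBS (0.02 M, pH 7.4) washes and γ counting. Three repeats; IC50 converted to Ki by Cheng−Prusoff.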

Lung [2] = experiment: Drug uptake in ICR mouse lung at 370 kBq/100 ul, iv at 60 mins by gamma-counting analysis; assay type: ADME, organism-based; conditions: in vivo, 1 h
Outline: (§1)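 Male ICR mice (5 weeks, about 20 g) got 18F tracer in saline (370 KBq per 100 μL) via tail vein; n = 5 per time point, killed at 2, 10, 30, 60 min. Organs weighed and γ-counted; percent dose per gram wet tissue from comparison with diluted injectate aliquots.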

Brain [3] = experiment: Drug uptake in ICR mouse brain at 370 kBq/100 ul, iv at 60 mins by gamma-counting analysis; assay type: ADME, organism-based; conditions: in vivo, 1 h; outline: as §1
Blood [4] = experiment: Drug uptake in ICR mouse blood at 370 kBq/100 ul, iv at 10 mins by gamma-counting analysis; assay type: ADME, organism-based; conditions: in vivo; outline: as §1
Blood [5] = experiment: Drug uptake in ICR mouse blood at 370 kBq/100 ul, iv at 2 mins by gamma-counting analysis; assay type: ADME, organism-based; conditions: in vivo; outline: as §1
Kidney [6] = experiment: Drug uptake in ICR mouse kidney at 370 kBq/100 ul, iv at 60 mins by gamma-counting analysis; assay type: ADME, organism-based; conditions: in vivo, 1 h; outline: as §1
Blood [7] = experiment: Drug uptake in ICR mouse blood at 370 kBq/100 ul, iv at 60 mins by gamma-counting analysis; assay type: ADME, organism-based; conditions: in vivo, 1 h; outline: as §1
Stomach [8] = experiment: Drug uptake in ICR mouse stomach assessed per organ at 370 kBq/100 ul, iv at 30 mins by gamma-counting analysis; assay type: ADME, organism-based; conditions: in vivo, 0.5 h
Outline: (§2)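 Male ICR mice (5 weeks, about 20 g) got 18F tracer in saline (370 KBq per 100 μL) via tail vein; n = 5 per time point, killed at 2, 10, 30, 60 min. Organs removed and γ-counted against diluted injectate; expressed as % injected dose per organ.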

Spleen [9] = experiment: Drug uptake in ICR mouse spleen at 370 kBq/100 ul, iv at 30 mins by gamma-counting analysis; assay type: ADME, organism-based; conditions: in vivo, 0.5 h; outline: as §1
Spleen [10] = experiment: Drug uptake in ICR mouse spleen at 370 kBq/100 ul, iv at 10 mins by gamma-counting analysis; assay type: ADME, organism-based; conditions: in vivo; outline: as §1
Heart [11] = experiment: Drug uptake in ICR mouse heart at 370 kBq/100 ul, iv at 60 mins by gamma-counting analysis; assay type: ADME, organism-based; conditions: in vivo, 1 h; outline: as §1
Brain [12] = experiment: Drug uptake in ICR mouse brain at 370 kBq/100 ul, iv at 2 mins by gamma-counting analysis; assay type: ADME, organism-based; conditions: in vivo; outline: as §1
Brain [13] = experiment: Drug uptake in wild type C57BL6 mouse brain at 370 KBq/100 ul after 1 hr by autoradiographic analysis; assay type: ADME, tissue-based; conditions: in vitro
Outline: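 Paraffin brain sections from 12-month-old male control C57BL6 mice were deparaffinized through xylene and graded ethanol, then held in PBS (0.2 M, pH 7.4) for 30 min. They were incubated with the ¹⁸F tracer (370 KBq per 100 μL) for 1 h at room temperature. Sections were washed in 40% EtOH, rinsed with water for 1 min, dried, and exposed to a phosphor plate for 2 h. The same sections were then stained with thioflavin S.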

Lung [14] = experiment: Drug uptake in ICR mouse lung at 370 kBq/100 ul, iv at 30 mins by gamma-counting analysis; assay type: ADME, organism-based; conditions: in vivo, 0.5 h; outline: as §1
Intestine [15] = experiment: Drug uptake in ICR mouse intestine assessed per organ at 370 kBq/100 ul, iv at 30 mins by gamma-counting analysis; assay type: ADME, organism-based; conditions: in vivo, 0.5 h; outline: as §2
Kidney [16] = experiment: Drug uptake in ICR mouse kidney at 370 kBq/100 ul, iv at 10 mins by gamma-counting analysis; assay type: ADME, organism-based; conditions: in vivo; outline: as §1
Intestine [17] = experiment: Drug uptake in ICR mouse intestine assessed per organ at 370 kBq/100 ul, iv at 10 mins by gamma-counting analysis; assay type: ADME, organism-based; conditions: in vivo; outline: as §2
Liver [18] = experiment: Drug uptake in ICR mouse liver at 370 kBq/100 ul, iv at 60 mins by gamma-counting analysis; assay type: ADME, organism-based; conditions: in vivo, 1 h; outline: as §1
Heart [19] = experiment: Drug uptake in ICR mouse heart at 370 kBq/100 ul, iv at 30 mins by gamma-counting analysis; assay type: ADME, organism-based; conditions: in vivo, 0.5 h; outline: as §1
Blood [20] = experiment: Drug uptake in ICR mouse blood at 370 kBq/100 ul, iv at 30 mins by gamma-counting analysis; assay type: ADME, organism-based; conditions: in vivo, 0.5 h; outline: as §1
Brain [21] = experiment: Drug uptake in ICR mouse brain at 370 kBq/100 ul, iv at 10 mins by gamma-counting analysis; assay type: ADME, organism-based; conditions: in vivo; outline: as §1
Lung [22] = experiment: Drug uptake in ICR mouse lung at 370 kBq/100 ul, iv at 2 mins by gamma-counting analysis; assay type: ADME, organism-based; conditions: in vivo; outline: as §1
Stomach [23] = experiment: Drug uptake in ICR mouse stomach assessed per organ at 370 kBq/100 ul, iv at 2 mins by gamma-counting analysis; assay type: ADME, organism-based; conditions: in vivo; outline: as §2
Kidney [24] = experiment: Drug uptake in ICR mouse kidney at 370 kBq/100 ul, iv at 30 mins by gamma-counting analysis; assay type: ADME, organism-based; conditions: in vivo, 0.5 h; outline: as §1
Liver [25] = experiment: Drug uptake in ICR mouse liver at 370 kBq/100 ul, iv at 30 mins by gamma-counting analysis; assay type: ADME, organism-based; conditions: in vivo, 0.5 h; outline: as §1
Bone [26] = experiment: Drug uptake in ICR mouse bone at 370 kBq/100 ul, iv at 2 mins by gamma-counting analysis; assay type: ADME, organism-based, Bone element; conditions: in vivo; outline: as §1
Spleen [27] = experiment: Drug uptake in ICR mouse spleen at 370 kBq/100 ul, iv at 60 mins by gamma-counting analysis; assay type: ADME, organism-based; conditions: in vivo, 1 h; outline: as §1
Bone [28] = experiment: Drug uptake in ICR mouse bone at 370 kBq/100 ul, iv at 60 mins by gamma-counting analysis; assay type: ADME, organism-based, Bone element; conditions: in vivo, 1 h; outline: as §1
[29] = n-Octanol-PBS buffer partition coefficient, log D of the compound at 1.5 MBq after 3 mins at pH 7.4; assay type: physicochemical
Outline: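 The tracer was partitioned between n-octanol and PBS by vortexing for 3 min at room temperature, then centrifuged for 5 min at 3000 rpm. Samples of the octanol (50 μL) and aqueous (500 μL) layers were counted. log D is the log of the octanol/PBS counts-per-gram ratio. The octanol layer was repartitioned until values were consistent. Measured in triplicate and repeated three times.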

Stomach [30] = experiment: Drug uptake in ICR mouse stomach assessed per organ at 370 kBq/100 ul, iv at 60 mins by gamma-counting analysis; assay type: ADME, organism-based; conditions: in vivo, 1 h
Outline: (§3)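 Normal male ICR mice (5 weeks, about 20 g) received the ¹⁸F tracer in saline (370 KBq per 100 μL) by tail-vein injection. Groups of n = 5 were killed at 2, 10, 30 and 60 min. Organs were removed, weighed and γ-counted against diluted aliquots of the injectate, giving % dose per gram. Stomach and intestine were expressed per organ. The brain ratio is 2 min/60 min uptake. Values are mean ± SD.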

Kidney [31] = experiment: Drug uptake in ICR mouse kidney at 370 kBq/100 ul, iv at 2 mins by gamma-counting analysis; assay type: ADME, organism-based; conditions: in vivo; outline: as §1
Liver [32] = experiment: Drug uptake in ICR mouse liver at 370 kBq/100 ul, iv at 10 mins by gamma-counting analysis; assay type: ADME, organism-based; conditions: in vivo; outline: as §1
Heart [33] = experiment: Drug uptake in ICR mouse heart at 370 kBq/100 ul, iv at 2 mins by gamma-counting analysis; assay type: ADME, organism-based; conditions: in vivo; outline: as §1
Liver [34] = experiment: Drug uptake in ICR mouse liver at 370 kBq/100 ul, iv at 2 mins by gamma-counting analysis; assay type: ADME, organism-based; conditions: in vivo; outline: as §1
Brain [35] = experiment: Ratio of drug uptake in brain at 2 mins to drug uptake in brain at 60 mins in ICR mouse at 370 KBq/100 ul, iv; assay type: ADME, organism-based; conditions: in vivo; outline: as §3
Spleen [36] = experiment: Drug uptake in ICR mouse spleen at 370 kBq/100 ul, iv at 2 mins by gamma-counting analysis; assay type: ADME, organism-based; conditions: in vivo; outline: as §1
Lung [37] = experiment: Drug uptake in ICR mouse lung at 370 kBq/100 ul, iv at 10 mins by gamma-counting analysis; assay type: ADME, organism-based; conditions: in vivo; outline: as §1
Bone [38] = experiment: Drug uptake in ICR mouse bone at 370 kBq/100 ul, iv at 30 mins by gamma-counting analysis; assay type: ADME, organism-based, Bone element; conditions: in vivo, 0.5 h; outline: as §1
Brain [39] = experiment: Drug uptake in ICR mouse brain at 370 kBq/100 ul, iv at 30 mins by gamma-counting analysis; assay type: ADME, organism-based; conditions: in vivo, 0.5 h; outline: as §1
Stomach [40] = experiment: Drug uptake in ICR mouse stomach assessed per organ at 370 kBq/100 ul, iv at 10 mins by gamma-counting analysis; assay type: ADME, organism-based; conditions: in vivo; outline: as §2
Intestine [41] = experiment: Drug uptake in ICR mouse intestine assessed per organ at 370 kBq/100 ul, iv at 60 mins by gamma-counting analysis; assay type: ADME, organism-based; conditions: in vivo, 1 h; outline: as §2
Heart [42] = experiment: Drug uptake in ICR mouse heart at 370 kBq/100 ul, iv at 10 mins by gamma-counting analysis; assay type: ADME, organism-based; conditions: in vivo; outline: as §1
Intestine [43] = experiment: Drug uptake in ICR mouse intestine assessed per organ at 370 kBq/100 ul, iv at 2 mins by gamma-counting analysis; assay type: ADME, organism-based; conditions: in vivo; outline: as §2
Bone [44] = experiment: Drug uptake in ICR mouse bone at 370 kBq/100 ul, iv at 10 mins by gamma-counting analysis; assay type: ADME, organism-based, Bone element; conditions: in vivo; outline: as §1

Ki [1]: 2.7 nM
SMILES: CN(C)c1ccc(-c2nc3ccc(OCCF)cc3s2)cn1

Drug uptake (Lung [2]): 1.79 % ID/g
Drug uptake (Brain [3]): 1.47 % ID/g
Drug uptake (Blood [4]): 2.05 % ID/g
Drug uptake (Blood [5]): 3.57 % ID/g
Drug uptake (Kidney [6]): 1.82 % ID/g
Drug uptake (Blood [7]): 2.06 % ID/g
Drug uptake (Stomach [8]): 2.54 %ID
Drug uptake (Spleen [9]): 1.6 % ID/g
Drug uptake (Spleen [10]): 2.02 % ID/g
Drug uptake (Heart [11]): 1.93 % ID/g
Drug uptake (Brain [12]): 7.27 % ID/g
Drug uptake (Brain [13]): Not Active
Drug uptake (Lung [14]): 1.85 % ID/g
Drug uptake (Intestine [15]): 38.88 %ID
Drug uptake (Kidney [16]): 3.82 % ID/g
Drug uptake (Intestine [17]): 21.45 %ID
Drug uptake (Liver [18]): 3.19 % ID/g
Drug uptake (Heart [19]): 1.83 % ID/g
Drug uptake (Blood [20]): 1.89 % ID/g
Drug uptake (Brain [21]): 3.41 % ID/g
Drug uptake (Lung [22]): 5.53 % ID/g
Drug uptake (Stomach [23]): 2.44 %ID
Drug uptake (Kidney [24]): 2.44 % ID/g
Drug uptake (Liver [25]): 4.39 % ID/g
Drug uptake (Bone [26]): 2.08 % ID/g
Drug uptake (Spleen [27]): 1.32 % ID/g
Drug uptake (Bone [28]): 1.88 % ID/g
logD at 0.05 h [29]: 3.53
Drug uptake (Stomach [30]): 2.79 %ID
Drug uptake (Kidney [31]): 8.48 % ID/g
Drug uptake (Liver [32]): 10.72 % ID/g
Drug uptake (Heart [33]): 5.95 % ID/g
Drug uptake (Liver [34]): 15.7 % ID/g
Ratio (Brain [35]): 4.95
Drug uptake (Spleen [36]): 3.22 % ID/g
Drug uptake (Lung [37]): 2.58 % ID/g
Drug uptake (Bone [38]): 1.56 % ID/g
Drug uptake (Brain [39]): 1.76 % ID/g
Drug uptake (Stomach [40]): 2.55 %ID
Ki [1]: 2.7 nM
Drug uptake (Intestine [41]): 37.02 %ID
Drug uptake (Heart [42]): 2.44 % ID/g
Drug uptake (Intestine [43]): 8.41 %ID
Drug uptake (Bone [44]): 1.27 % ID/g
SMILES: CN(C)c1ccc(-c2nc3cc(OCC[18F])ccc3o2)cn1
